# Laboratory results reported in ChEMBL document CHEMBL4052637, “Discovery and Characterization of R/S-N-3-Cyanophenyl-N'-(6-tert-butoxycarbonylamino-3,4-dihydro-2,2-dimethyl-2H-1-benzopyran-4-yl)urea, a New Histone Deacetylase Class III Inhibitor Exerting Antiproliferative Activity against Cancer Cell Lines” (J Med Chem, 2017).
# Activity calls are given as the source filed them. No cut-off for these calls is given here.
# What was measured:
# [1] = Selectivity index, ratio of IC50 for mouse astrocytes to IC50 for human Hs683 cells
# [2] = molecular target: T1, NAD-dependent protein deacetylase sirtuin-1 (Homo sapiens) (UniProt Q96EB6); assay: Inhibition of SIRT1 in human U373 cells assessed as increase of histone H3K56 acetylation at 10 to 25 after 8 to 24 hrs by Western blotting method; assay type: cell-based
# T1 sequence (whole entry): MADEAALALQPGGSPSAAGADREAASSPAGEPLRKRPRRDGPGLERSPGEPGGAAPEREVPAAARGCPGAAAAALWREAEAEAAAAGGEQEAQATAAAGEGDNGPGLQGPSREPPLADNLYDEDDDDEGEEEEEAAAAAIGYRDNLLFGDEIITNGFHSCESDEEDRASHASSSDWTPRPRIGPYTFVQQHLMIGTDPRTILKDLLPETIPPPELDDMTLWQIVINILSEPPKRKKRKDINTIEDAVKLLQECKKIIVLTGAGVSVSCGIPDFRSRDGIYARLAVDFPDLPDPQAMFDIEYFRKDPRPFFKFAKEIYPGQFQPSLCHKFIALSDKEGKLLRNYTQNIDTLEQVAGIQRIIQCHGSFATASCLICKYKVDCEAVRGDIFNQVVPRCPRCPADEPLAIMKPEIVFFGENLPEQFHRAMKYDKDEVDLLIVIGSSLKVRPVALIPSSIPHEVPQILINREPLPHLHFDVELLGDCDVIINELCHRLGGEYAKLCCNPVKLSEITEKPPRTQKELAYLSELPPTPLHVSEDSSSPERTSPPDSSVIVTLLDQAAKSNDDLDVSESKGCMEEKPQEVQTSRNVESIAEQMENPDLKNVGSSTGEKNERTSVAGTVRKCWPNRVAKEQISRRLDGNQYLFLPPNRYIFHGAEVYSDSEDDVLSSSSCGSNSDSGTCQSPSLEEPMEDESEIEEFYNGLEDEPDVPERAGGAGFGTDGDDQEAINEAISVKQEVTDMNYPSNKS
# Outline: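 Cells treated with the compound, then histone H3K56 acetylation assessed by Western blot on histone extracts; histone H1 or Coomassie staining as loading control.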
# [3] = Cytostatic activity against human U373 cells at 10 uM after 72 hrs by quantitative videomicroscopy relative to control; assay type: functional, U-373MG ATCC
# Outline: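 Cells were grown in 25 cm2 flasks, and phase-contrast images were recorded every 4 min over 72 h, in triplicate. Global growth is cell count on the last image divided by cell count on the first, at 24, 48 and 72 h. The GGR index is treated GG divided by control GG.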
# RXF 393 = assay: Growth inhibition of human RXF393 cells after 48 hrs by SRB assay; assay type: functional; settings: RXF 393, 48 h
# [4] = molecular target: T2, NAD-dependent protein deacetylase sirtuin-2 (Homo sapiens) (UniProt Q8IXJ6); assay: Inhibition of SIRT2 in human Hs683 cells assessed as increase of alpha-tubulin acetylation at 10 uM after 8 hrs by Western blotting method relative to control; assay type: cell-based
# T2 sequence (whole entry): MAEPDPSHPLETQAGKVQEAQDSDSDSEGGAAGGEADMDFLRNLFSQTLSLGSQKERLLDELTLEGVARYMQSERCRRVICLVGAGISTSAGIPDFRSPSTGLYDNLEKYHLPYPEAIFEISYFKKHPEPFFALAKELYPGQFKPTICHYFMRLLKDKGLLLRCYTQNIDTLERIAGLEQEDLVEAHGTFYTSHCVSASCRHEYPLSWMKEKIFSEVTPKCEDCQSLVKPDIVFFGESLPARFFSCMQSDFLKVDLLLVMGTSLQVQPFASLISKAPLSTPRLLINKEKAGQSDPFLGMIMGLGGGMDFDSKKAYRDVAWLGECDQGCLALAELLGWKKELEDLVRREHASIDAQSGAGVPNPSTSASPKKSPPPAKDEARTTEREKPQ
# [5] = molecular target: T2, NAD-dependent protein deacetylase sirtuin-2 (Homo sapiens); assay: Inhibition of SIRT2 in human U373 cells assessed as increase of alpha-tubulin acetylation at 2.5 uM after 8 hrs by Western blotting method relative to control; assay type: cell-based
# SF-295 = assay: Growth inhibition of human SF295 cells after 48 hrs by SRB assay; assay type: functional; settings: SF-295, 48 h
# KB 3-1 = assay: Antiproliferative activity against human KB-3-1 cells after 72 hrs by MTT assay; assay type: functional, cell-based
# Outline: (§1)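 MTT assay: cells in RPMI 1640 with 10% heat-inactivated FCS at 37 °C and 5% CO2 were seeded 24 h before treatment. They were exposed 72 h to compound at 0.01–100 μM, with DMSO as solvent.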
# SK-MEL-28 = assay: Growth inhibition of human SK-MEL-28 cells after 48 hrs by SRB assay; assay type: functional; settings: SK-MEL-28, 48 h
# [6] = molecular target: T2, NAD-dependent protein deacetylase sirtuin-2 (Homo sapiens); assay: Inhibition of SIRT2 in human U373 cells assessed as increase of alpha-tubulin acetylation at 5 uM after 8 hrs by Western blotting method relative to control; assay type: cell-based
# A2780 = assay: Antiproliferative activity against human A2780 cells after 72 hrs by MTT assay; assay type: functional, cell-based; outline: as §1
# [7] = Antiproliferative activity against human U373 cells after 72 hrs by MTT assay; assay type: functional, cell-based, U-373MG ATCC; settings: U373 MG; outline: as §1
# Homo sapiens = organism: Homo sapiens; assay: Inhibition of HDAC isolated from human K562 cells at 0.1 to 100 uM using Fluor-de-Lys as substrate after 15 mins by fluorescence assay
# BT-549 = assay: Growth inhibition of human BT549 cells after 48 hrs by SRB assay; assay type: functional; settings: BT-549, 48 h
# U-251 = assay: Growth inhibition of human U251 cells after 48 hrs by SRB assay; assay type: functional; settings: U-251, 48 h
# HCC 2998 = assay: Growth inhibition of human HCC2998 cells after 48 hrs by SRB assay; assay type: functional; settings: HCC 2998, 48 h
# [8] = molecular target: T2, NAD-dependent protein deacetylase sirtuin-2 (Homo sapiens); assay: Inhibition of SIRT2 in human Hs683 cells assessed as increase of alpha-tubulin acetylation at 5 uM after 8 hrs by Western blotting method relative to control; assay type: cell-based
# OVCAR-8 = assay: Growth inhibition of human OVCAR8 cells after 48 hrs by SRB assay; assay type: functional; settings: OVCAR-8, 48 h
# [9] = molecular target: T2, NAD-dependent protein deacetylase sirtuin-2 (Homo sapiens); assay: Inhibition of SIRT2 in human Hs683 cells assessed as increase of alpha-tubulin acetylation after 8 hrs by Western blotting method; assay type: cell-based
# U-373MG ATCC = assay: Inhibition of spheroid forming capacity of human U373 cells assessed as decrease in surface area of tumor spheroids at 5 to 10 uM treated for 24 hrs measured after 96 hrs by bright field microscopic method; assay type: functional, cell-based
# Outline: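 Spheroids formed from 1 × 10^3 cells in 25 μL. Cells were pretreated 24 h with compound then left untreated 96 h, or untreated spheroids were cultured 96 h with compound. Surface measured from bright-field images; volume in voxels from 3D plots after image segmentation. Mean ± SD of three independent experiments.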
# [10] = molecular target: NAD-dependent protein deacetylase sirtuin-3, mitochondrial (Homo sapiens, UniProt Q9NTG7); assay: Inhibition of N-terminal His-tagged recombinant human SIRT-3 expressed in Escherichia coli using Fluor-de-Lys-SIRT1 as substrate after 15 mins by fluorescence assay
# NAD-dependent protein deacetylase sirtuin-3, mitochondrial, sequence (Q9NTG7 whole entry): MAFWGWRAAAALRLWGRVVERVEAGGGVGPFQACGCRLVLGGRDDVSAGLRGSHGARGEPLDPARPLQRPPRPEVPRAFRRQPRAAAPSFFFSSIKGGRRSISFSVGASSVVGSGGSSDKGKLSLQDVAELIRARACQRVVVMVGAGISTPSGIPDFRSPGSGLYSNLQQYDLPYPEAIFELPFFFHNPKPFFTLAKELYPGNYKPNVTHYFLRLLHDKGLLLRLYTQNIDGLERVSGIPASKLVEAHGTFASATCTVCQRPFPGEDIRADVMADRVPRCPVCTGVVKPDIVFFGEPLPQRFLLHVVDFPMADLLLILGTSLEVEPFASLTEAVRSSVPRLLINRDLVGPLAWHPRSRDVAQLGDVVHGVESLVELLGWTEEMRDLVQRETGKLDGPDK
# SW1573/2R160 = assay: Antiproliferative activity against human SW1573/2R160 cells overexpressing ABCB1 after 72 hrs by MTT assay; assay type: functional, cell-based; outline: as §1
# HCT-116 = assay: Antiproliferative activity against p53 knock out human HCT116 cells after 72 hrs by MTT assay; assay type: functional, cell-based; outline: as §1
compound,measurement,setting,value
CC(C)(C)OC(=O)Nc1ccc2c(c1)C(NC(=O)Nc1cccc(C#N)c1)CC(C)(C)O2 (stereo not drawn),Ratio IC50,[1],>10
same,inhibition,[2],Active
same,Activity,[3],70%
same,GI50,RXF 393,6.17 µM
same,fold change (FC),[4],1.6
same,fold change (FC),[5],1.4
same,GI50,SF-295,2.29 µM
same,Activity,KB 3-1,Active
same,GI50,SK-MEL-28,6.46 µM
same,fold change (FC),[6],5.9
same,Activity,A2780,Active
same,IC50,[7],6 to 7.5 µM
same,inhibition,Homo sapiens,inactive
same,GI50,BT-549,3.8 µM
same,GI50,U-251,1.48 µM
same,GI50,HCC 2998,5.13 µM
same,fold change (FC),[8],1.5
same,GI50,OVCAR-8,3.16 µM
same,inhibition,[9],Dose-dependent effect
same,inhibition,U-373MG ATCC,Active
same,IC50,[10],> 200 µM
same,Activity,SW1573/2R160,Active
same,Activity,HCT-116,Active
